Data reported in ChEMBL document CHEMBL1152376, “N-[(Dihydroxyphenyl)acyl]serotonins as potent inhibitors of tyrosinase from mouse and human melanoma cells” (Bioorg Med Chem Lett, 2009).
Calls of active or inactive are those of the source. The rule behind the calls is not given here.

Columns and labels:
[1] = Cytotoxicity against mouse B16 cells assessed as cell viability at 20 uM after 2 days by tetrazolium reduction assay; type: cell-based; details: read-out: Activity
In short: (§1)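 B16 cells seeded at 1.5 × 10⁴ per well, cultured 1 day, then given compound in ethanol (stock 0–10 mM) and incubated 2 days. Medium aspirated and viability measured with a tetrazolium reagent. Values are means of 8 or 9 wells, with Student's t-test against control.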

B16 [2] = test: Antimelanogenic activity in mouse B16 cells assessed as inhibition of extracellular melanin formation after 2 days; details: B16, 48 h
Tyrosinase [3] = molecular target: T1, Tyrosinase (Mus musculus, UniProt P11344); test: Inhibition of catecholase activity of tyrosinase in mouse B16 cells assessed as dopachrome formation; type: cell-based
T1 sequence (P11344 whole entry): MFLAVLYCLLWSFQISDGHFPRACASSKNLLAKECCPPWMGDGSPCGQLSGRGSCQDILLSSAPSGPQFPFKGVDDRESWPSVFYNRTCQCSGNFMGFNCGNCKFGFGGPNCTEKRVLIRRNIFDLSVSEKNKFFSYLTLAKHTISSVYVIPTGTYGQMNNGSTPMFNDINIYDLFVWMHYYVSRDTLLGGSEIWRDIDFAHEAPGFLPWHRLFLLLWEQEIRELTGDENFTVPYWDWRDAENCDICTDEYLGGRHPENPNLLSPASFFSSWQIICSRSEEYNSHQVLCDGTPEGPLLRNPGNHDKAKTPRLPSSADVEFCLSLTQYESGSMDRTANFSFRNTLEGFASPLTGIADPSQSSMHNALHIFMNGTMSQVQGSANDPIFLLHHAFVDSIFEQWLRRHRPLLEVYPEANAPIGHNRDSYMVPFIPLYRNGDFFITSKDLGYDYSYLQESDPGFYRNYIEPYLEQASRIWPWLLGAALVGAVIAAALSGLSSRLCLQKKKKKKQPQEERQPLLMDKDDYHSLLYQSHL

B16 [4] = test: Cytotoxicity against mouse B16 cells assessed as cell viability at < 30 uM after 2 days by tetrazolium reduction assay; type: cell-based; details: b16, 48 h; in short: as §1
B16 [5] = test: Cytotoxicity against mouse B16 cells assessed as cell viability at 10 to 30 uM after 2 days by tetrazolium reduction assay; type: cell-based; details: b16, 48 h; in short: as §1
[6] = molecular target: T2, Tyrosinase (Mus musculus) (UniProt P11344); test: Inhibition of catecholase activity of tyrosinase in mouse B16 cells assessed as residual activity at […] preincubated for 5 to 30 mins in absence of L-DOPA substrate; type: cell-based
T2 sequence (whole entry): T1 sequence (P11344 whole entry)
In short: (§2)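 Enzyme was preincubated with inhibitor (added in ethanol as a 20 mM stock) in 50 mM phosphate buffer pH 6.8, with or without 0.125 mM L-DOPA, at 37 °C for 5, 10, 20 or 30 min. Buffer containing 5.3 mM L-DOPA was then added and dopachrome read at 475 nm. Control (=100) was 31 min preincubation without inhibitor; mean ± sd, n = 3.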

[7] = molecular target: T2, Tyrosinase (Mus musculus); test: Inhibition of catecholase activity of tyrosinase in mouse B16 cells assessed as residual activity at […] measured after preincubation presence of L-DOPA substrate; type: cell-based; details: TDE = time-dependent effect; in short: as §2
Tyrosinase [8] = molecular target: T1, Tyrosinase; test: Apparent noncompetitive inhibition of catecholase activity of tyrosinase in mouse B16 cells by Lineweaver-Burke plot analysis; type: cell-based; details: read-out: Ki(app)
In short: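 Tyrosinase extracted from B16 cells (DMEM, 15% FBS) was assayed with L-DOPA in 50 mM phosphate buffer pH 6.8 at 37 °C. Dopachrome formation over 5 min was read at 475 nm (ε = 3700 M⁻¹ cm⁻¹). Inhibitor was tested at several fixed levels (e.g. 0–70 µM), L-DOPA was varied, Lineweaver–Burk lines were fitted by least squares, and apparent Ki was derived.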

B16 [9] = test: Ratio of IC50 of drug to IC50 of kojic acid for antimelanogenic activity in mouse B16 cells; type: functional
In short: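 B16 cells (1.5 × 10⁴ per well) were cultured 1 day, given compound in ethanol (stock 0–10 mM), and incubated 2 days. Medium darkening from extracellular melanin was read at 415 nm and IC50 derived.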

[10] = Cytotoxicity against human HMVII cells assessed as cell viability at 40 uM after 2 days by tetrazolium reduction assay; type: cell-based; details: hmv-2, 48 h
In short: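 HMV-II cells given compound in ethanol and incubated 2 days, then viability measured by tetrazolium reduction. Values are % control, mean ± SEM (n = 3–4) from a representative repeated experiment.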

B16 [11] = test: Antimelanogenic activity in mouse B16 cells assessed as inhibition of intracellular melanin accumulation at 2 to 40 uM after 2 days; type: functional, cell-based
In short: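 B16 cells grown in DMEM with 15% FBS, seeded at 7.5 × 10⁴ cells per well, cultured 1 day, then given compound in ethanol and incubated 2 days. Cells scraped, washed with PBS and sonicated in 0.2 ml 1 N NaOH. Intracellular melanin read as homogenate absorbance at 415 nm, expressed as % control.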

[12] = Antimelanogenic activity in human HMVII cells assessed as inhibition of intracellular melanin accumulation at 20 to 40 uM after 2 days; type: functional, HMV-2
[13] = Cytotoxicity against mouse B16 cells assessed as cell viability at 200 uM after 2 days by tetrazolium reduction assay; type: cell-based; details: read-out: Activity
In short: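 B16 mouse melanoma cells in DMEM with 15% FBS, seeded at 1.5 × 10⁴ cells per well and cultured 1 day. Compound then added in ethanol and incubated 2 days. Medium aspirated and viability read with a tetrazolium reagent. Means of 8 or 9 wells, Student's t-test versus control.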

Row | Structure (SMILES) | viability at 48 h, 20 µM [1] [%] | IC50 (B16 [2]) [µM] | IC50 (Tyrosinase [3]) [µM] | Activity (B16 [5]) | also measured
1 | O=C(NCCc1c[nH]c2ccccc12)c1ccc(O)cc1 | 94 | > 30 | – | – | –
2 | Oc1ccc2[nH]ccc2c1 | 100 | 13 | 68 | – | –
3 | COc1cc(C(=O)NCCc2c[nH]c3ccc(O)cc23)ccc1O | 93 | > 30 | 211 | – | Activity (B16 [4]): Non-toxic
4 | O=C(NCCc1c[nH]c2ccccc12)c1ccccc1 | 85 | – | – | Toxic | –
5 | O=C(/C=C/c1ccc(O)c(O)c1)NCCc1c[nH]c2ccccc12 | 54 | – | – | Toxic | –
6 | O=C(/C=C/c1ccc(O)c(O)c1)NCCc1c[nH]c2ccc(O)cc12 [N-CAFFEOYLSEROTONIN] | 99 | 15 | 28 | – | Activity (B16 [4]): Non-toxic
7 | O=C(NCCc1c[nH]c2ccc(O)cc12)c1ccc(O)cc1O | 101 | 15 | 42 | – | Activity (B16 [4]): Non-toxic
8 | O=C(NCCc1ccc(O)cc1)c1ccc(O)c(O)c1 | 88 | – | – | Toxic | –
9 | CC(=O)NCCc1c[nH]c2ccc(O)cc12 [ACETYLSEROTONIN] | 93 | > 30 | 311 | – | Activity [6]: Active; Activity [7]: tde; Ki (Tyrosinase [8]): 240 µM
10 | O=C(NCCc1c[nH]c2ccccc12)c1ccc(O)c(O)c1 | 69 | – | – | Toxic | –
11 | O=C(NCCc1c[nH]c2ccc(O)cc12)c1ccccc1 | 96 | > 30 | 333 | – | –
12 | COc1ccc2[nH]cc(CCNC(=O)/C=C/c3ccc(O)c(O)c3)c2c1 | 41 | – | – | Toxic | –
13 | O=C(/C=C/c1ccc(O)c(O)c1)NCCc1ccc(O)cc1 | 84 | – | – | Toxic | –
14 | COc1cc(/C=C/C(=O)NCCc2c[nH]c3ccc(O)cc23)ccc1O [N-FERULOYL SEROTONIN] | 100 | 23 | 216 | – | Activity (B16 [4]): Non-toxic
15 | O=C(NCCc1c[nH]c2ccc(O)cc12)c1ccc(O)c(O)c1 | 99 | 3 | 73 | – | Ratio IC50 (B16 [9]): 40; Activity (B16 [4]): Non-toxic; Activity [10]: Toxic; Activity (B16 [11]): inactive; inhibition (INH) [12]: 20%; Ki (Tyrosinase [8]): 64 µM
16 | NCCc1c[nH]c2ccc(O)cc12 [SEROTONIN] | 101 | > 30 | 550 | – | –
17 | COc1cc(/C=C/C(=O)NCCc2c[nH]c3ccccc23)ccc1O | 102 | > 30 | – | – | –
18 | O=c1cc(CO)occ1O [KOJIC ACID] | – | 111 | – | – | viability at 48 h, 200 µM [13]: 99%
19 | NC(=O)c1ccc(O)c(O)c1 [PROTOCATECHUAMIDE] | – | – | – | – | Ki (Tyrosinase [8]; in the assay text read “Competitive” for “Apparent noncompetitive”): 3700 µM
20 | O=C(NCCc1c[nH]c2ccc(O)cc12)c1ccc(O)cc1 | 100 | > 30 | 233 | – | –
